# In PMC5811788 (Journal of Clinical Pharmacology, 2017):
# “And” between values parts separate entries of the source, which are not always exact repeats. Equal values may be shown once. Read-outs that look alike come from different tables or passages of the source. Marks after values point to notes of the source that are not given here.
# Legend:
# [1] = ref data on file; Kyowa Kirin Pharmaceutical Development, Inc.; cited from earlier work
# Safety and tolerability = type: in vivo, healthy subjects (human); details: for Subjects who experienced AEs: 20 subjects
# [2] = test system: cytochrome P450 (CYP) isoenzymes; details: ref data on file; Kyowa Kirin Pharmaceutical Development, Inc.; cited from earlier work
# [3] = cited from earlier work
# A2A receptor = details: A2A vs A1, A2B, A3; cited from earlier work
# [4] = in those who received various CYP3A4 inhibitors; 1449 healthy subjects and PD patients; cited from earlier work
# P‐glycoprotein (P‐gp) = details: ref data on file; Kyowa Kirin Pharmaceutical Development, Inc.; cited from earlier work
# [5] = type: in vivo, healthy subjects (human); details: for AUC(0-t): AUClast; for Geometric Mean Ratio (90%CI) of AUCinf / Geometric Mean Ratio (90%CI) of AUClast / Geometric Mean Ratio (90%CI) of Cmax: istradefylline + rifampin vs istradefylline alone
# Outline: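 Crossover in 20 healthy humans. Single oral 40 mg tablet of the test compound given after ≥8 h fast, alone (period 1) or on day 8 of rifampin 600 mg once daily (days 1–20, dosed 2 h after test compound). Venous plasma sampled predose to 312 h. Noncompartmental AUClast and AUCinf, reported as geometric means and geometric mean ratios with 90% CI.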
# [6] = ref data on file; Kyowa Kirin Pharmaceutical Development, Inc.; cited from earlier work; remark: listed apart in the source
# [7] = coadministration of ketoconazole, healthy subjects; cited from earlier work
# [8] = doses of 20 and 40 mg/day; cited from earlier work
# [9] = during administration of the substance alone
# [10] = healthy subjects, independent of dose
# [11] = istradefylline 40 mg + steady-state rifampin 600 mg/day, arithmetic mean (SD)
# [12] = istradefylline 40 mg alone, arithmetic mean (SD)
# [13] = ln-transformed, istradefylline 40 mg + rifampin 600 mg/day, geometric mean (CV%)
# [14] = ln-transformed, istradefylline 40 mg alone, geometric mean (CV%)
# [15] = metabolite-to-parent ratio, istradefylline 40 mg alone, arithmetic mean (SD)
smiles,measurement,setting,value
CCn1c(=O)c2c(nc(/C=C/c3ccc(OC)c(OC)c3)n2C)n(CC)c1=O [Istradefylline],Aqueous solubility,[1],poor aqueous solubility
same,Subjects who experienced AEs,Safety and tolerability; during administration of istradefylline + rifampin,25%
same,Subjects who experienced AEs,Safety and tolerability; [9],20%
same,Tolerability,Safety and tolerability; given alone or in combination with rifampin,well tolerated
same,Treatment-related AEs (considered related to istradefylline),"Safety and tolerability; while receiving istradefylline alone, mild, transient disturbance in attention, asthenia, intermittent dizziness",single subject
same,CYP isoenzymes partly involved in metabolism,[2],"CYP1A2, 2B6, 2C8, 2C9, 2C18, and 2D6*1"
same,Main CYP isoenzymes involved in metabolism,[2],"CYP1A1, 3A4, and 3A5"
same,Dose proportionality of exposure (Cmax and AUC),[3]; healthy subjects and PD patients,directly proportional to istradefylline dose (up to 80 mg)
same,Apparent clearance (CL/F),[3]; [10],4.1 to 6.0 L/h
same,Apparent volume of distribution (Vz/F),[3]; [10],448 to 557 L
same,Terminal elimination half-life (t1/2),[3]; [10],67 to 95 h
same,"In vitro affinity, selectivity among adenosine receptor subtypes",A2A receptor,"higher in vitro affinity toward the A2A receptor than for A1, A2B, and A3 receptors"
same,Increase in AUC during the dosing interval at steady state (AUCss),[4],38%
same,P-gp substrate,P‐glycoprotein (P‐gp),not a P‐gp substrate
same,Decrease in istradefylline exposure based on AUC values,[5]; during coadministration of steady-state oral rifampin 600 mg/day,~80%
same,Cmax,"[5]; human, plasma, oral, 40 mg",171 ng/mL
same,Tmax,"[5]; human, plasma, oral, 40 mg",2 h
same,Vd/F,"[5]; human, plasma, oral, 40 mg",515 L
same,half-life,"[5]; human, plasma, oral, 40 mg",94.8 h
same,AUC(0-t),"[5]; human, plasma, oral, 40 mg, geometric mean, ln-transformed, istradefylline 40 mg alone, geometric mean (CV%)",9460 ng·h/mL
same,AUC(0-t),"[5]; human, plasma, oral, 40 mg, istradefylline 40 mg alone, arithmetic mean (SD)",9850 ng·h/mL
same,Cmax,"[5]; human, plasma, po, 40 mg",181 ng/mL
same,CL/F,[5]; [11],20.6 (6.7) L/h
same,CL/F,[5]; [12],4.0 (1.5) L/h
same,CL/F,"[5]; istradefylline 40 mg alone, arithmetic mean (SD), listed as istradefylline",4.0 L/h and 4.00 L/h
same,Geometric Mean Ratio (90%CI) of AUCinf,[5],0.19 (0.18–0.20)
same,Geometric Mean Ratio (90%CI) of AUClast,[5],0.21 (0.19–0.22)
same,Geometric Mean Ratio (90%CI) of Cmax,[5],0.55 (0.49–0.62)
same,Geometric Mean Ratio (90%CI) of AUCinf,[5]; listed as istradefylline,0.19
same,Geometric Mean Ratio (90%CI) of AUClast,[5]; listed as istradefylline,0.21
same,Geometric Mean Ratio (90%CI) of Cmax,[5]; listed as istradefylline,0.55
same,Bound to plasma protein,[6],~98%
same,Increase in AUCinf,[7],2.5 fold
same,OFF time in PD patients,[8],statistically significant improvement in OFF time
"CO[C@H]1/C=C/O[C@@]2(C)Oc3c(C)c(O)c4c(O)c(c(/C=N/N5CCN(C)CC5)c(O)c4c3C2=O)NC(=O)/C(C)=C\C=C\[C@H](C)[C@H](O)[C@@H](C)[C@@H](O)[C@@H](C)[C@H](OC(C)=O)[C@@H]1C [rifampin, reference compound]",Subjects who experienced AEs,Safety and tolerability; [9],85%
same,Subjects with chromaturia,Safety and tolerability; subjects receiving rifampin,70%
"CCn1c(=O)c2c(nc(/C=C/c3ccc(O)c(OC)c3)n2C)n(CC)c1=O [M1 metabolite, 4′‐O‐monodesmethylated derivative of istradefylline]",Exposure of metabolite in plasma as share of total drug exposure,[5]; generally,< 9%
same,AUCinf,[5]; [11],159 (47.6) ^b ng·h/mL
same,AUClast,[5]; [11],118 (44.3) ng·h/mL
same,t1/2,[5]; [11],17.6 (4.95) ^b h
same,Tmax,"[5]; istradefylline 40 mg + steady-state rifampin 600 mg/day, median (min, max)","3.0 (1.0, 6.0) h"
same,AUClast,[5]; [12],123 (77.6) ng·h/mL
same,Tmax,"[5]; istradefylline 40 mg alone, median (min, max)","3.5 (2.0, 12.0) h"
same,Geometric Mean Ratio (90%CI) of AUClast,[5],1.04 (0.90–1.21)
same,Geometric Mean Ratio (90%CI) of Cmax,[5],1.79 (1.59–2.01)
same,Geometric Mean Ratio (90%CI) of AUClast,[5]; listed as istradefylline M1,1.04
same,Geometric Mean Ratio (90%CI) of Cmax,[5]; listed as istradefylline M1,1.79
same,All M/P ratios,[5]; istradefylline alone or with rifampin (M8: except M/P ratio for Cmax after coadministration),< 9%
same,Change in AUClast during rifampin coadministration (GMR comparison),[5]; ln-transformed data,+4%
same,Change in Cmax during rifampin coadministration (GMR comparison),[5]; ln-transformed data,+79%
same,"AUClast, geometric mean",[5]; [13],110 (41.8) ng·h/mL
same,"Cmax, geometric mean",[5]; [13],7.0 (29.0) ng/mL
same,"AUClast, geometric mean",[5]; [14],105 (61.4) ng·h/mL
same,"Cmax, geometric mean",[5]; [14],3.90 (46.3) ng/mL
same,M/P ratio (AUClast),[5]; [15],0.0134 (0.0078)
same,M/P ratio (Cmax),[5]; [15],0.0241 (0.0045)
same,Cmax,"[5]; plasma, single oral istradefylline 40 mg alone, arithmetic mean (SD)",4.34 (2.49) ng/mL
